CHRM5 agonist: human M5 muscarinic receptor agonists, primary screen, CHO-K1 cells, Fluo-8 calcium fluorescence; CHO-K1 hM5 cells; 0% DMSO wells, 100% maximal acetylcholine response; activation, % at 3 µM; Muscarinic acetylcholine receptor M5 (Homo sapiens), P08912; hit rate 0.19% among 360,000;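 active = activation above the run's mean over test compounds plus 3 SD, cut at about 23% in these data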;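 note: signal is peak over basal fluorescence ratio across the kinetic read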
CHRM1 antagonist: human M1 muscarinic receptor antagonists, primary screen, CHO-K1 cells, Fluo-8 calcium fluorescence, 1536-well. Muscarinic acetylcholine receptor M1 (Homo sapiens), P11229. hit rate 1.3% among 360,000. AID 588852, 2011. CHO-K1 hM1, ACh EC80 antagonist. inhibition, % at 3 µM;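 active = percent inhibition above its own plate's cutoff, namely the mean of that plate's compound wells plus 3 SD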;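 note: peak over basal fluorescence ratio during 140 s after agonist addition; 0% = ACh EC80 plus DMSO and 100% = DMSO alone without agonist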
Target sequence (P11229 whole entry, looked up): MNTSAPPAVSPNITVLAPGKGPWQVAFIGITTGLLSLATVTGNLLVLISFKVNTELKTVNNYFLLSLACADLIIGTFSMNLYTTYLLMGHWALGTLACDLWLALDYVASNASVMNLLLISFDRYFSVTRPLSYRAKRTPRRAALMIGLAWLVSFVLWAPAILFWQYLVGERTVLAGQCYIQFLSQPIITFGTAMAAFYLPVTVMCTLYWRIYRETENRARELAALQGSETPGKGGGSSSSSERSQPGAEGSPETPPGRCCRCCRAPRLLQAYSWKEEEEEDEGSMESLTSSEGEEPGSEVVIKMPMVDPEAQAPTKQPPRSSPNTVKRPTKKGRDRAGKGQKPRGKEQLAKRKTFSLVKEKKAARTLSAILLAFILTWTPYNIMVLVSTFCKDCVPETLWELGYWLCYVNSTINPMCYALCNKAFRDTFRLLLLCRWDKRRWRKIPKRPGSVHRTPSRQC
CHRM1 agonist: human M1 muscarinic receptor agonists, primary screen, Fluo-8 calcium fluorescence, CHO-K1 cells, HTS | Muscarinic acetylcholine receptor M1 (Homo sapiens), P11229 | CHO-K1 hM1, agonist mode; 0% DMSO, 100% acetylcholine EC100 | activation, % at 3 µM | hit rate 0.33% among 360,000;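 active = activation above the run's mean compound activation plus 3 SD, cut at about 16% in these data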;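 note: peak over basal fluorescence ratio within a 140 s kinetic read after compound addition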
CHRM1 PAM: human M1 muscarinic receptor positive allosteric modulators, primary screen, CHO-K1 cells, Fluo-8 calcium fluorescence, 1536-well; hit rate 0.088% among 360,000; Muscarinic acetylcholine receptor M1 (Homo sapiens), P11229; AID 588819, 2011; CHO-K1 hM1, ACh EC20; 0% = ACh EC20, 100% = maximal ACh; activation, % at 3 µM; in the data active = activation above about 19%, passing the limit was not always enough
CHRM5 antagonist: human M5 muscarinic receptor antagonists, primary screen, CHO cells, Fluo-8 calcium fluorescence; Muscarinic acetylcholine receptor M5 (Homo sapiens), P08912; CHO-hM5 cells, ACh EC80; inhibition, % at 3 µM; hit rate 0.59% among 360,000;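 active = inhibition above a per-plate cutoff, the mean of that plate's test compounds plus 3 SD, cut at about 27% in these data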;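 note: 0% = acetylcholine EC80 with DMSO and 100% = DMSO without agonist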
CHRM5 PAM: human M5 muscarinic receptor positive allosteric modulators, primary screen, CHO-K1 cells, Fluo-8 calcium fluorescence; Muscarinic acetylcholine receptor M5 (Homo sapiens), P08912; CHO-K1 hM5, ACh EC20 PAM; 0% = ACh EC20, 100% = ACh EC100; activation, % at 3 µM; hit rate 0.3% among 360,000;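 active = activation above the run cutoff, the mean activation of all test compounds plus 3 SD, cut at about 18% in these data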
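Probe or stimulus: acetylcholine, EC20 level; Assay system: human M5 receptor in CHO-K1 cells; Schedule: compound preincubation 140 s before EC20 acetylcholine addition; Technique: intracellular calcium via Fluo-8 fluorescence; Dosing: single-point, 3 µM nominal; Read-out basis: percent activation from peak-over-basal fluorescence ratio, scaled EC20-to-EC100 acetylcholine; Repeats: one well per compound, no replicates.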
The depositor's hits bear a star. This is a sample that favours compounds with a hit; in the whole collection about 2.2% have one here.

SMILES | CHRM5 agonist | CHRM1 antagonist | CHRM1 agonist | CHRM1 PAM | CHRM5 antagonist | CHRM5 PAM
CCC[C@@H](CN1CCC[C@H]1CN1C(N)=NC[C@@H]1Cc1ccccc1)N1C[C@@H](Cc2ccccc2)N(CCCC2CCCC2)C1=N | -8.9 | 33.0 | -10.2 | -32.0 | 20.9 | -38.5
CCCCOc1ccc(CCC(=O)N/N=C/c2ccco2)cc1 | -0.7 | -23.4 | -1.1 | 13.9 | -1.3 | 0.4
O=C(NCc1ccc(Cl)cc1)C1CCN(S(=O)(=O)c2ccc(N3CCCC3=O)cc2)CC1 | 0.3 | 32.8* | 1.0 | -14.8 | -7.9 | -5.4
CCC(C)n1c(=O)c(C(=O)Nc2ccccc2S(N)(=O)=O)c(O)c2ccccc21 (configuration not stated) | -1.5 | 11.2 | 0.0 | -6.0 | -11.3 | 27.1*
Cc1ccc(CNC(=O)c2cccc3c2C(=O)c2ccc(N4CCOCC4)cc2S3(=O)=O)cc1 | 0.9 | 18.6 | -0.9 | -11.8 | 7.8 | -8.8
Cc1cccc(-n2c(=S)[nH]c3nc4c(cc3c2=O)COC(C)(C)C4)c1 | 0.6 | -17.8 | -4.1 | 12.1 | 6.5 | 5.2
COc1cc(O)c(C(C)=O)c(CC(=O)O)c1 | 1.9 | -2.2 | -2.1 | 1.1 | -5.7 | -0.8
O=C(c1cccs1)c1ccccc1Cc1cccs1 | -1.5 | -5.9 | -8.5 | 0.7 | 13.7 | -7.4
Cc1ccc(CN(C(=O)CNC(=O)c2cccs2)C(C(=O)NCC2CCCO2)c2ccccc2)cc1 (configuration not stated) | 8.8 | 43.5* | -1.5 | -27.0 | 6.3 | -11.0
S=c1[nH]nc(Cc2ccccc2)n1Cc1ccco1 | -5.9 | 92.3* | -12.6 | -33.0 | 32.8* | -22.4
CCNC(=S)NNc1nc(N2CCCCC2)nc(N2CCOCC2)n1 | -2.8 | -6.8 | -7.9 | 7.1 | -4.5 | 7.2
CCOC(=O)c1c(C)[nH]c(C)c1C(=O)CSc1ncccn1 | -0.1 | 10.0 | -3.6 | -4.1 | -0.7 | 24.9*
COc1ccccc1NC(=O)CN1CCN(CC(=O)Nc2ccc(OCc3ccccc3)cc2)CC1 | 0.7 | 16.1* | -0.5 | -12.4 | 5.2 | -7.7
Nc1[nH]nc2nc(N3CCCC3)nc(-c3ccccc3)c12 | -3.0 | 23.7 | -0.5 | -5.3 | -6.8 | 25.2*
CCOC(=O)/C(=C/C=C1\Sc2cc(OCC)c(OCC)cc2N1CC)C(C)=O | 147.3* | 26.7 | 70.4* | -21.1 | 36.2* | -22.5
Cn1c(=O)c2c(ncn2CCN(CCO)Cc2ccccc2)n(C)c1=O | -0.1 | -4.2 | -4.5 | 3.9 | 12.4 | 2.0
CN1CCN(C(=S)c2ccc(-c3cc(Cl)ccc3Cl)o2)CC1 | -0.8 | -7.0 | -3.3 | 2.3 | 6.0 | -2.7
Cc1ccsc1/C=N/NC(=O)c1nnn(-c2nonc2N)c1-c1ccc2c(c1)OCO2 | 6.7 | 13.5 | 2.0 | -3.8 | -5.7 | 6.1
CCOc1cc(CNCCSc2nnnn2C)cc(Br)c1OCc1ccccc1 | -4.4 | 29.1* | -1.3 | -7.2 | 11.2 | -13.6
CCc1nc2ccc(C(=O)NCCNC(C)=O)cn2c1N(CCC(C)C)CCN(C)C | -0.5 | -3.2 | -4.3 | -1.2 | 8.9 | -2.1
CCOc1ccccc1NC(=O)CN1CCCCCC1 | -2.1 | 26.4* | -10.4 | -15.3 | 7.8 | -5.1
CCN(CC)CCOC(=O)c1ccc(NC(=O)CCCN2C(=O)/C(=C/c3cccs3)SC2=S)cc1 | -7.1 | 36.0* | -5.1 | -17.8 | 11.5 | -8.2
COc1ccc(NC(=O)C(=O)NCC2CCCN2S(=O)(=O)c2cccs2)cc1 (configuration not stated) | -0.7 | -3.2 | -3.4 | -1.4 | 7.2 | 1.6
Cc1ccc2c(C)c(C(=O)NCc3ccc(S(N)(=O)=O)cc3)oc2c1C | 3.6 | 10.4 | -1.0 | -6.6 | 3.9 | 26.6*
CN(C)c1ccc(/C=C/C(=O)c2cccc(Br)c2)cc1 | 78.0* | 81.5* | 163.8* | -33.4 | 56.8* | -23.8
SMILES | CHRM5 agonist | CHRM1 antagonist | CHRM1 agonist | CHRM1 PAM | CHRM5 antagonist | CHRM5 PAM
CN(C)c1ccc(C(=O)/C=C/c2cccnc2)cc1 | -1.3 | -8.4 | -4.7 | 7.3 | 4.4 | -3.8
O=C(NCc1ccc(F)cc1)C1CC(=O)N(CCc2ccccc2)C1 (configuration not stated) | 0.2 | 22.9 | -0.3 | -8.0 | 5.9 | 18.6*
COc1ccc2nc(C)cc(Nc3ccc(C)cc3)c2c1 | -3.2 | -4.1 | -7.8 | 3.2 | 5.2 | -3.6
COc1ccc(OCC(=O)NC2CCCN(Cc3ccc(Cl)cc3)C2)cc1 (configuration not stated) | -8.1 | -9.3 | -5.1 | 7.9 | 12.7 | 4.8
CCOC(=O)C1C(=O)C=C(/C=C/c2ccc(N(C)C)cc2)CC1c1ccccc1 (configuration not stated) | 28.6* | 21.2 | 18.3* | -6.6 | 19.7 | -9.2
O=C(Nc1ccc(Cl)c(Cl)c1)Nc1ccccc1NS(=O)(=O)c1cccs1 | 4.5 | 11.8 | 2.1 | -6.3 | 30.1* | -19.1
CCOC(=O)C1CCCN(Cc2ccc(OCc3ccccc3)c(OC)c2)C1 (configuration not stated) | -20.0 | 19.2 | -8.0 | -12.3 | 18.8 | -15.4
COCC(C)NC(=O)c1ccc(CN2CCc3ccccc3C2)cc1 (configuration not stated) | -9.4 | 64.9* | -9.3 | -25.5 | 10.9 | -4.6
O=C(Cn1nnc(-c2ccccc2NC(=O)c2cccs2)n1)Nc1ccccc1 | -1.1 | -11.1 | -1.8 | 5.3 | -0.2 | 20.9*
CCCOc1ccc(C(=O)CCN2CCCCC2)cc1 | -6.7 | 16.5 | -2.7 | -6.6 | -9.4 | 0.8
Cc1ccc(-c2nn(-c3ccccc3)cc2C=C2SC(=S)N(CCS(=O)(=O)O)C2=O)cc1 | 0.0 | -20.2 | 0.4 | 28.4* | 0.5 | 0.0
O=C1C2CCCCC2C(=O)N1c1ccc(NC2CCN(Cc3ccccc3)CC2)c([N+](=O)[O-])c1 (configuration not stated) | -19.4 | 48.4* | -7.6 | -25.6 | 31.8* | -22.7
CCN(CC)CCNC(=O)C12CC3CC(C)(CC(C)(C3)C1)C2 | -7.5 | 39.8* | -12.1 | -24.7 | 9.1 | -13.2
C/C=C(\C)C(=O)NCCN1C2=NC[C@H](C)N2C[C@@H]1Cc1ccc(OC)cc1 | -13.3 | 5.0 | -13.6 | -9.0 | -3.5 | 10.2

Compound activity as filed in PubChem BioAssay.
